# Lmaj promast – Leishmania major promastigote growth inhibition; inhibition, % at 10 µM; Leishmania major promastigotes, resazurin fluorescence viability; actives 9% (n = 200,000);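 further: promastigotes grown with compound for 44 hours at 28 °C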
# Wee1 stabilizer – inhibitors of human Wee1 degradation; P30291; HeLa Luc-Wee1K328M stability, luciferase luminescence; 100% = proteasome inhibitor MG132 effect; reporter increase, % at 5 µM; actives 1.2% (n = 220,000);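 active means activation above the mean of all tested compounds plus 3 SD, set per screening run, cut at about 8.8% in these data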;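 further: cells exposed to compound for 20 h before luminescence read; 0% = DMSO alone and 100% = MG132 at 30 µM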
# Target sequence (P30291 whole entry K328M): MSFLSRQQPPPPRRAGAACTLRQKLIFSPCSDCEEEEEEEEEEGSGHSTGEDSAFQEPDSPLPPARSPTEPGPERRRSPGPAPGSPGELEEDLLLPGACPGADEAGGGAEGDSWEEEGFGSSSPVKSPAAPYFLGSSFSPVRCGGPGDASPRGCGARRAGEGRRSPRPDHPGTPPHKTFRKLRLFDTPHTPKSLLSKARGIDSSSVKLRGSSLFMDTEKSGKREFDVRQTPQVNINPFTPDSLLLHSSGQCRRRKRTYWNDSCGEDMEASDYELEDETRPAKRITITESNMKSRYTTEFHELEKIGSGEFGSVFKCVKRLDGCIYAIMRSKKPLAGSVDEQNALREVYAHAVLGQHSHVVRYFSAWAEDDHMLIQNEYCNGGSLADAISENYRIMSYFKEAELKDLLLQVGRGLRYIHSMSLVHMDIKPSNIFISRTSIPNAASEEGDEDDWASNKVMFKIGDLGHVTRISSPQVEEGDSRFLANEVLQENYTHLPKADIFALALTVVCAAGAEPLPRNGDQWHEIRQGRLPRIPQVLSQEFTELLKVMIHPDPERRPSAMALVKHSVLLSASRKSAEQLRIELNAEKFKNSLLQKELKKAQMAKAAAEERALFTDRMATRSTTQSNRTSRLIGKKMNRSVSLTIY
# Arbovirus inh – blocks arbovirus infection; arbovirus infection cell-based antiviral screen; actives 0.37% (n = 200,000); inhibition, % at 10 µM; in the data active means inhibition above about 30%
# PKD1 inh – PKD1 (human) kinase inhibition; actives 0.056% (n = 200,000); inhibition, % (test concentration not listed); PKD1 kinase fluorescence polarization assay; Q15139
# CHOP inh – inhibitors of CHOP induction in ER stress response; CHO-K1 CHOP-promoter luciferase, tunicamycin-induced, 15-18 h; inhibition, % at 10 µM; actives 3.8% (n = 220,000); AID 2732;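 active means compounds that reduced the stress-induced luciferase reporter signal by more than about 70% of percent inhibition, limit read from the data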;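 further: 0% = tunicamycin plus vehicle and 100% = wells without tunicamycin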
# Rad51 HR inh – blocks human Rad51 in homologous recombination. Q06609. actives 0.085% (n = 200,000). hRad51 DNA strand exchange, fluorescence dequenching. inhibition, % at 10 µM;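 active means inhibition above 40% at the single screening dose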;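 further: 0% = DMSO control wells and 100% = blanks with heterologous ssDNA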
#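 material = hRad51 filaments on single-stranded DNA | reagent = Donor/quencher-labelled 47-bp dsDNA substrate | compound = 10 µM final, single point | schedule = strand-exchange reaction 15 min at room temperature | measured by = fluorescein emission 520 nm, excitation 485 nm | read-out basis = % inhibition versus plate control and blank means | benchmarks = plate controls and plate blanks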
# * = called active by the depositor; x = no result shown; ! = a repeat was not active. Hits are enriched below; roughly 12% of the tested compounds scored in any of these assays. Unless noted, no stated cut-off is given here; in the data, active means inhibition above about 50%; inactive means the rest.
SMILES,Lmaj promast,Wee1 stabilizer,Arbovirus inh,PKD1 inh,CHOP inh,Rad51 HR inh
Oc1ccc(O)c(-c2cnns2)c1,-4,5,-22,-2,-12,x
O=C(O)/C=C/c1cn(Cc2ccccc2)nc1-c1cccnc1,x,-3,x,x,-4,45*
Clc1ccc(-c2onc3c2CCCC3)cc1,-3,-1,3,-9,78*,2
CC(C)(C)c1ccc(NC(=O)COC(=O)C2(C)CC2(Cl)Cl)cc1 (stereo not drawn),10,1,-11,6,70*,16
O=C(c1cc(N2C(=O)C3C4CCC(C4)C3C2=O)ccc1Cl)N1CCN(c2ccc(F)cc2)CC1 (stereo not drawn),75*,-2,4,-1,31,2
CC(OC(=O)c1ccccc1NCc1ccco1)C(=O)Nc1ncc(Cl)cc1Cl (stereo not drawn),-5,0,11,9,29,-3
OCC1(Cc2ccccc2Cl)CCN(C/C=C/c2ccccc2)CC1,88*,-1,-2,-1,29,7
O=C(CSc1nc(-c2ccco2)cc(C(F)(F)F)n1)Nc1ccccc1C(F)(F)F,4,0,-5,0,77*,-1
CN(C)CC1CCCCC1OC(=O)c1ccc(Cl)cc1Cl (stereo not drawn),2,5,3,8,30,12
Cc1ccc(N2CCN(CC(=O)Nc3c(C(=O)C4CC4)oc4ccccc34)CC2)cc1,-2,-2,3,-12,15,-2
COc1cc(S(=O)(=O)Nc2cccc(C)c2)ccc1N=Cc1c(C)[nH]n(-c2ccccc2)c1=O,57*,1,-16,-5,48,x
CCC(CC)C(=O)OCC(=O)Nc1cccc(S(=O)(=O)N(C)c2ccccc2)c1,3,1,3,-1,26,-2
O=C(Nc1nnc(Cc2c[nH]c3ccccc23)s1)c1ccc(Cl)cc1Cl,7,9,-15,-12,10,-14
CCC(C(=O)Nc1ccc(OC)c(Cl)c1)c1ccccc1 (stereo not drawn),53*,-3,17,-6,14,5
CC1=C(C(=O)OC(C)C)C(c2cccs2)NC(=S)N1 (stereo not drawn),-1,-2,5,5,13,2
COc1ccc(CCN=C(N)C(C)c2ccccc2)cc1OC (stereo not drawn),x,-1,x,x,-2,-12
CC1=Nc2ccccc2/C1=C/c1c(N)n2c(S(=O)(=O)C(C)C)nsc2nc1=O,-2,3,39*,4,13,-22
O=C1CCCC2=C1C(c1ccco1)Nc1ccc(C(=O)c3ccccc3)cc1N2 (stereo not drawn),73*,0,-22,-15,0,-3
Cc1ccc(CNc2ccc3c(c2)ncn3C)cc1,60*,7,2,-11,-26,-1
Cc1ccc(NC(C)C(=O)N/N=C/c2ccc([N+](=O)[O-])s2)cc1 (stereo not drawn),100*,2,-20,6,-28,-2
O=C(O)c1cccc(-n2cccc2/C=C2/NC(=O)N(c3cccc(Cl)c3)C2=O)c1,x,3,x,x,-4,-32
Cc1ccc2cc3cc(C(=O)NCCN4CCOCC4)oc3nc2c1,70*,2,8,0,39,4
Cc1oc(C(C)(C)C)cc1C(N)=O,x,6,x,x,4,-20
Cc1ccc(Cn2nnnc2CN2CCC(O)(c3cccnc3)CC2)cc1,53*,7,3,-4,6,14
CCc1ccc(NC(=O)NCC2CCN(c3ccc(OC)cc3)C2)cc1 (stereo not drawn),x,1,x,x,48,7
SMILES,Lmaj promast,Wee1 stabilizer,Arbovirus inh,PKD1 inh,CHOP inh,Rad51 HR inh
CCOC(=O)/C(=C\C=C1/Sc2ccccc2N1CC)C(C)=O,49,0,-1,-16,33,x
CCCCC(O)(CCCC)C(=O)NNc1ccccc1,-5,-1,-28,-5,-19,x
CCCn1c(-c2nonc2N)nc2ccccc21,-4,3,8,7,32,-11
CCCS(=O)(=O)N1CCN(Cc2ccc(OCc3ccccc3)c(OC)c2)CC1,91*,-2,x,-6,x,-5
CC1CCN(CCCOc2ccc(Br)cc2Cl)CC1,89*,1,-23,-4,-7,-151
COc1ccc(N(CC(=O)Nc2ccccc2C(=O)NCCc2ccccc2)S(C)(=O)=O)cc1OC,90*,-3,-1,-3,2,0
Cc1cccc(-n2c(C)cc(C=C(C#N)C#N)c2C)c1,62*,-3,0,-5,17,3
Cc1ccc(N2C(=O)C3ON(c4ccccc4)C(c4ccncc4)C3C2=O)cc1 (stereo not drawn),41,0,0,-9,8,8
C=CCn1c(SCc2ccc(C#N)cc2)nnc1-c1ccc(C)cc1,78*,-3,-6,-3,9,-6
COc1ccccc1OCC(=O)Sc1ccc(C)cc1,29,-4,-15,-6,75*,-16
O=C(O)c1cccc(NC2=C(Cl)C(=O)c3ccccc3C2=O)c1,66*,1,-39,1,-72,4
COc1ccc(C(=O)NCC(=O)N/N=C/c2cccc(OC(=O)c3ccco3)c2)cc1OC,-1,-1,4,-5,9,x
O=c1[nH]c(-c2ccc3c(c2)OCO3)nc2c1sc(=S)n2-c1ccccc1,51*,-1,17,-1,43,-5
Cc1ccc(Nc2ccc(NCc3ccccc3)nn2)cc1C,28,5,2,4,34,-24
OCCN1CCN(c2ncnc3c2c(-c2ccccc2)cn3-c2ccc(Br)cc2)CC1,37,4,-34,4,69,7
O=C(NCc1ccc2c3c(cccc13)C(=O)N2)c1cccs1,x,-2,x,x,-6,1
NNC(=O)c1ccc(CSc2n[nH]c(=O)[nH]c2=O)cc1,x,-4,x,x,4,8
Cc1ccc(NC(=S)Nc2cccnc2)c(S(=O)(=O)N2CCCCC2)c1,3,-3,-2,2,46,-10
CC(=O)Cn1nnc2sc(-c3ccccc3)cc2c1=O,1,6,4,-3,-1,-1
C=CCNCCCCOc1c(Cl)cc(C)cc1Br,99*,0,-15,-1,-17,-5
COc1ccc(C2CC(c3ccccc3)=NN2C(=O)COC(=O)C2(C)CC2(Cl)Cl)cc1 (stereo not drawn),60*,1,3,3,13,-12
